Assay results from ChEMBL document CHEMBL4261537, “Synthesis and pharmacological evaluation of multi-functional homoisoflavonoid derivatives as potent inhibitors of monoamine oxidase B and cholinesterase for the treatment of Alzheimer's disease” (Medchemcomm, 2017).

Columns and labels:
Acetylcholinesterase [1] = target: Acetylcholinesterase (Electrophorus electricus, UniProt O42275); test: Inhibition of electric eel AChE using acetylthiocholine iodide as substrate preincubated for 5 mins followed by substrate addition measured at 1 to 3 mins time interval by Ellman's method
Cholinesterase [2] = target: Cholinesterase (Equus caballus, UniProt P81908); test: Inhibition of equine serum BuChE using S-butyrylthiocholine iodide as substrate preincubated for 5 mins followed by substrate addition measured at 1 to 3 mins time interval by Ellman's method; assay type: ADME
[3] = Selectivity index, ratio of IC50 for equine serum BuChE to IC50 for electric eel AChE
[4] = target: T1, Amine oxidase [flavin-containing] B (Homo sapiens, UniProt P27338); test: Inhibition of recombinant human MAO-B assessed as reduction in H2O2 production using p-tyramine as substrate preincubated for 15 mins followed by substrate addition by Amplex red reagent based fluorescence assay
T1 sequence (P27338 whole entry): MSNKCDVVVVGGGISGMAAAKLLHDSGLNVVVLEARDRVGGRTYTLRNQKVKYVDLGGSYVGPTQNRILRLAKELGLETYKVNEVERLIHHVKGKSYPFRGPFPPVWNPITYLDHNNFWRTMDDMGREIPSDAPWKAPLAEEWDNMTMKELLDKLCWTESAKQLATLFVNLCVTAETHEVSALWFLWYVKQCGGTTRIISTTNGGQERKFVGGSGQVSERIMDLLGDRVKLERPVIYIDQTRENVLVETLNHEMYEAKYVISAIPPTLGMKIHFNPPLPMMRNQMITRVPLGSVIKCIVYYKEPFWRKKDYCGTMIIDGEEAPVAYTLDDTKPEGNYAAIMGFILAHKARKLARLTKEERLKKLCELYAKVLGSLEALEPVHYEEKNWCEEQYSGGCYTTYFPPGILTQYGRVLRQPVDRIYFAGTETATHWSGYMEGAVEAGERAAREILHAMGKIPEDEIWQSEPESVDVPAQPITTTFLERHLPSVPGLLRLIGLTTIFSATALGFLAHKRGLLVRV
Procedure, shortened: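 Human MAO-A or MAO-B, each set to the same control reaction velocity. Preincubated with compound 15 min at 37°C in the dark, in sodium phosphate buffer with DMSO. Then 200 μM Amplex Red (final) added with 1 U/mL HRP and 1 mM p-tyramine. Run in triplicate, mean ± SD.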

[5] = target: T2, Amine oxidase [flavin-containing] A (Homo sapiens, UniProt P21397); test: Inhibition of recombinant human MAO-A assessed as reduction in H2O2 production using p-tyramine as substrate preincubated for 15 mins followed by substrate addition by Amplex red reagent based fluorescence assay
T2 sequence (P21397 whole entry): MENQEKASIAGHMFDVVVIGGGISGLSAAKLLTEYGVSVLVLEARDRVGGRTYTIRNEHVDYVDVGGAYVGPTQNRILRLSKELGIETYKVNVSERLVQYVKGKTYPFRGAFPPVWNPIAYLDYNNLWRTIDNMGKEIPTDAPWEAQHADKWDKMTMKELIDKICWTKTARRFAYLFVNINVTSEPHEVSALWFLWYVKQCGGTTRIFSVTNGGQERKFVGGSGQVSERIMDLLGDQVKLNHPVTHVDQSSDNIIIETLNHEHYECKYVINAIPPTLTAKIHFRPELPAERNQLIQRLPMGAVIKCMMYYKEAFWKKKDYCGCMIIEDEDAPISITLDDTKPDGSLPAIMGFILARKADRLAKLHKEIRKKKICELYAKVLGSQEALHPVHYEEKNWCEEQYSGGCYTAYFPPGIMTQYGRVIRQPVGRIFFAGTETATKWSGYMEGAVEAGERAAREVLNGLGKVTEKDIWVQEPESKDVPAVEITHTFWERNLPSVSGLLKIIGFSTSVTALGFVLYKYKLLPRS

Homo sapiens [6] = species on record: Homo sapiens; test: Selectivity index, ratio of IC50 for recombinant human MAO-A to IC50 for recombinant human MAO-B
Acetylcholinesterase [7] = target: Acetylcholinesterase (Homo sapiens, UniProt P22303); test: Inhibition of human erythrocytes AChE using acetylthiocholine iodide as substrate preincubated for 5 mins followed by substrate addition measured at 1 to 3 mins time interval by Ellman's method
Cholinesterase [8] = target: Cholinesterase (Homo sapiens, UniProt P06276); test: Inhibition of human serum BuChE using S-butyrylthiocholine iodide as substrate preincubated for 5 mins followed by substrate addition measured at 1 to 3 mins time interval by Ellman's method; assay type: ADME
Homo sapiens [9] = species on record: Homo sapiens; test: Selectivity index, ratio of IC50 for human serum BuChE to IC50 for human erythrocytes AChE
[10] = target: T2, Amine oxidase [flavin-containing] A; test: Inhibition of recombinant human MAO-A assessed as reduction in H2O2 production at 100 uM using p-tyramine as substrate preincubated for 15 mins followed by substrate addition by Amplex red reagent based fluorescence assay
Procedure, shortened: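 Human MAO-A or MAO-B, each set to the same control reaction velocity. Preincubated with compound 15 min at 37°C in the dark, in sodium phosphate buffer with DMSO. Then 200 μM Amplex Red (final) added with 1 U/mL HRP and 1 mM p-tyramine. Resorufin fluorescence read at 37°C (ex 545/em 590 nm), background from enzyme-free wells subtracted. Run in triplicate, mean ± SD.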

Chain of Cholinesterase (Equus caballus, UniProt P81908) (P81908 whole entry): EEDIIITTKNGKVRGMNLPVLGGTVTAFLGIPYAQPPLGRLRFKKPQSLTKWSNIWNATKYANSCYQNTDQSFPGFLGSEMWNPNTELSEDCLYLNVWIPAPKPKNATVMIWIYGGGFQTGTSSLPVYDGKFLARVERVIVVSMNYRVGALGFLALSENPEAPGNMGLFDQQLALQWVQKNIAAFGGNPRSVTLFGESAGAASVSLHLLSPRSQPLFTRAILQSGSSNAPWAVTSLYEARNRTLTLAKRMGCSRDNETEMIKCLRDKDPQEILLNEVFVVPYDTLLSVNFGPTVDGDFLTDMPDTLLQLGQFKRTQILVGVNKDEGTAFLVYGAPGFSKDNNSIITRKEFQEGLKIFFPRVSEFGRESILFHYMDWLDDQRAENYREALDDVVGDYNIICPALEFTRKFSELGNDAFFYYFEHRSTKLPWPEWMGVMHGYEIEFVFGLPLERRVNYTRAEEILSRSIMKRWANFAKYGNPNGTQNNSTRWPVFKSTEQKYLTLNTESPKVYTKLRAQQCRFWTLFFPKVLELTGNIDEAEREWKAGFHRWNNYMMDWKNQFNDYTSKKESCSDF
Chain of Cholinesterase (Homo sapiens, UniProt P06276) (P06276 whole entry): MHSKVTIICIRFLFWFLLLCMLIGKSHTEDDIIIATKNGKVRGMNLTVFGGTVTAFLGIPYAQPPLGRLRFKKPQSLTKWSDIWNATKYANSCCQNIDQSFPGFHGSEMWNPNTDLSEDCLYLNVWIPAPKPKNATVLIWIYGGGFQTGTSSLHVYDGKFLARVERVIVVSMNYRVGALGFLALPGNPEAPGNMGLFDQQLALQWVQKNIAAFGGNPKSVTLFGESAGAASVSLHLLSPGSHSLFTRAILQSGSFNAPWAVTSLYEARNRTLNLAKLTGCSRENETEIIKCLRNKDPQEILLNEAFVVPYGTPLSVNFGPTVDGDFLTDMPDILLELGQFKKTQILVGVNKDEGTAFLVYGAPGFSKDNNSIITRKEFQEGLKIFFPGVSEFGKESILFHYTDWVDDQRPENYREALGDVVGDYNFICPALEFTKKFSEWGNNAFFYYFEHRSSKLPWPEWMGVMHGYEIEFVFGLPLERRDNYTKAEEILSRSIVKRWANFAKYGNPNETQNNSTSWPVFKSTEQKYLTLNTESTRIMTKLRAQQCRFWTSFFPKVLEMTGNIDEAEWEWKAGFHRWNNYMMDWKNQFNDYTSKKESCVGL
Chain of Acetylcholinesterase (Homo sapiens, UniProt P22303) (P22303 whole entry): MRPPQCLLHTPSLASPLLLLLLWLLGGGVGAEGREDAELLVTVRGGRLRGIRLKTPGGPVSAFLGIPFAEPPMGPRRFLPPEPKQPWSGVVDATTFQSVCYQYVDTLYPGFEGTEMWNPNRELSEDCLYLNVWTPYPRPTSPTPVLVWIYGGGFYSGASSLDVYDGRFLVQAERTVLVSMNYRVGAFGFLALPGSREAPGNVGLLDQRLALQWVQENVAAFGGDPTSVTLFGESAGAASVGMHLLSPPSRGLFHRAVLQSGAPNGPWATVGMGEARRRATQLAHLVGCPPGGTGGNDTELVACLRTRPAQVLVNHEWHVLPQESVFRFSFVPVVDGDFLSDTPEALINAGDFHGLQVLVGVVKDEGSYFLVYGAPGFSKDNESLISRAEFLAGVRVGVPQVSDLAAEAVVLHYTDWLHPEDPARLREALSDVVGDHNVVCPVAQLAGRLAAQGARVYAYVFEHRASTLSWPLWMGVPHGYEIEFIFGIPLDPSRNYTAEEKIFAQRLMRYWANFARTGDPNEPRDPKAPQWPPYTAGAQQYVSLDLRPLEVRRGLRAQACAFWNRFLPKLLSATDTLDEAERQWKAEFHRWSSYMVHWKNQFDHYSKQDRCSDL
Chain of Acetylcholinesterase (Electrophorus electricus, UniProt O42275) (O42275 whole entry): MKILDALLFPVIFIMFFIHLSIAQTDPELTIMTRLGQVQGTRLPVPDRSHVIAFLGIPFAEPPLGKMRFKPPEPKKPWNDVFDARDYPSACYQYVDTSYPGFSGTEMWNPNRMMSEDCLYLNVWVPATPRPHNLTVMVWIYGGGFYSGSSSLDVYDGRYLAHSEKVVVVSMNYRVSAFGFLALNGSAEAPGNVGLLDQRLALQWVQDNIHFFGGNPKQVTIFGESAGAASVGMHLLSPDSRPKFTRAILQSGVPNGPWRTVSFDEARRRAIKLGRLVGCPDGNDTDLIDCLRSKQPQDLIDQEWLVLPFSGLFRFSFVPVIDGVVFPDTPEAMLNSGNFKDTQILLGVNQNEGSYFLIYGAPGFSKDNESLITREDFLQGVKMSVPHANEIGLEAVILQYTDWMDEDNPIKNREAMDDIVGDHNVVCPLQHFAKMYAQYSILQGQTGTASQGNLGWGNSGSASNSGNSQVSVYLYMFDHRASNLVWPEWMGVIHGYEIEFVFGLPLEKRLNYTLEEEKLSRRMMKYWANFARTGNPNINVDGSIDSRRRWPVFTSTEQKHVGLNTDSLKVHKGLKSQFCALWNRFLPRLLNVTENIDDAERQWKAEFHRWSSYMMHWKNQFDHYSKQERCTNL

CN(C)CCOc1cccc(/C=C2\COc3ccccc3C2=O)c1
IC50 (Acetylcholinesterase [1]): 1.04 µM
IC50 (Cholinesterase [2]): 8.37 µM
Ratio IC50 [3]: 8.05
IC50 [4]: 0.571 µM
IC50 [5]: 38 µM
Ratio IC50 (Homo sapiens [6]): 66.5
IC50 (Acetylcholinesterase [7]): 1.41 µM
IC50 (Cholinesterase [8]): 4.44 µM
Ratio IC50 (Homo sapiens [9]): 3.15

CN(C)CCOc1ccccc1/C=C1\COc2ccccc2C1=O
IC50 (Acetylcholinesterase [1]): 65.3 µM
IC50 (Cholinesterase [2]): 10 µM
Ratio IC50 [3]: 0.154
IC50 [4]: > 100 µM
Ratio IC50 (Homo sapiens [6]): > 1
inhibition (INH) [10]: Not Active

CN(C)CCCCCCOc1ccc(/C=C2\COc3ccccc3C2=O)cc1
IC50 (Acetylcholinesterase [1]): 12.8 µM
IC50 (Cholinesterase [2]): 9.12 µM
Ratio IC50 [3]: 0.712
IC50 [4]: 3.22 µM
IC50 [5]: 39.1 µM
Ratio IC50 (Homo sapiens [6]): 12.1

CN1CCN(CCCOc2ccc(/C=C3\COc4ccccc4C3=O)cc2)CC1
IC50 (Acetylcholinesterase [1]): 10.1 µM
IC50 (Cholinesterase [2]): 15.4 µM
Ratio IC50 [3]: 1.53
IC50 [4]: 22.7 µM
Ratio IC50 (Homo sapiens [6]): > 4.41
inhibition (INH) [10]: Not Active

CCN(CCCOc1ccc(/C=C2\COc3ccccc3C2=O)cc1)Cc1ccccc1
IC50 (Acetylcholinesterase [1]): 29.4 µM
IC50 (Cholinesterase [2]): 17.2 µM
Ratio IC50 [3]: 0.583
IC50 [4]: 1.59 µM

CN(C)CCCOc1ccc(/C=C2\COc3ccccc3C2=O)cc1
IC50 (Acetylcholinesterase [1]): 5.21 µM
IC50 (Cholinesterase [2]): 20.3 µM
Ratio IC50 [3]: 3.9
IC50 [4]: 0.0438 µM
Ratio IC50 (Homo sapiens [6]): > 2280
inhibition (INH) [10]: Not Active

CCN(CC)CCOc1cccc(/C=C2\COc3ccccc3C2=O)c1
IC50 (Acetylcholinesterase [1]): 4.16 µM
IC50 (Cholinesterase [2]): 1.68 µM
Ratio IC50 [3]: 0.403
IC50 [4]: 0.824 µM
IC50 [5]: 80 µM
Ratio IC50 (Homo sapiens [6]): 97.1
IC50 (Acetylcholinesterase [7]): 30.3 µM
IC50 (Cholinesterase [8]): 10.3 µM
Ratio IC50 (Homo sapiens [9]): 0.34

CN1CCN(CCCCCCOc2ccc(/C=C3\COc4ccccc4C3=O)cc2)CC1
IC50 (Acetylcholinesterase [1]): 32.3 µM
IC50 (Cholinesterase [2]): 27.3 µM
Ratio IC50 [3]: 0.843
IC50 [4]: 6.24 µM
Ratio IC50 (Homo sapiens [6]): > 16.1
inhibition (INH) [10]: Not Active

CCN(CC)CCOc1ccccc1/C=C1\COc2ccccc2C1=O
IC50 (Acetylcholinesterase [1]): 65.3 µM
IC50 (Cholinesterase [2]): 11.5 µM
Ratio IC50 [3]: 0.176
IC50 [4]: 43.8 µM
Ratio IC50 (Homo sapiens [6]): > 2.64
inhibition (INH) [10]: Not Active

CN(CCOc1ccc(/C=C2\COc3ccccc3C2=O)cc1)Cc1ccccc1
IC50 (Acetylcholinesterase [1]): 19.3 µM
IC50 (Cholinesterase [2]): 41.5 µM
Ratio IC50 [3]: 2.14
IC50 [4]: 2.28 µM
Ratio IC50 (Homo sapiens [6]): > 43.8
inhibition (INH) [10]: Not Active

O=C1/C(=C/c2ccc(OCCN3CCN(Cc4ccccc4)CC3)cc2)COc2ccccc21
IC50 (Acetylcholinesterase [1]): 21 µM
IC50 (Cholinesterase [2]): 31.5 µM
Ratio IC50 [3]: 1.5
IC50 [4]: 97.5 µM
Ratio IC50 (Homo sapiens [6]): > 1.03
inhibition (INH) [10]: Not Active

CCN(CC)CCCOc1ccc(/C=C2\COc3ccccc3C2=O)cc1
IC50 (Acetylcholinesterase [1]): 3.2 µM
IC50 (Cholinesterase [2]): 8.27 µM
Ratio IC50 [3]: 2.58
IC50 [4]: 0.166 µM
IC50 [5]: 62.9 µM
Ratio IC50 (Homo sapiens [6]): 379

CN(C)CCCOc1cccc(/C=C2\COc3ccccc3C2=O)c1
IC50 (Acetylcholinesterase [1]): 4.97 µM
IC50 (Cholinesterase [2]): 2.16 µM
Ratio IC50 [3]: 0.435
IC50 [4]: 0.0484 µM
IC50 [5]: 93.7 µM
Ratio IC50 (Homo sapiens [6]): 1940
IC50 (Acetylcholinesterase [7]): 25.7 µM
IC50 (Cholinesterase [8]): 39.3 µM
Ratio IC50 (Homo sapiens [9]): 1.53

CCN(CCCCCCOc1ccc(/C=C2\COc3ccccc3C2=O)cc1)Cc1ccccc1
IC50 (Acetylcholinesterase [1]): 17 µM
IC50 (Cholinesterase [2]): 40 µM
Ratio IC50 [3]: 2.36
IC50 [4]: > 100 µM
Ratio IC50 (Homo sapiens [6]): > 1
inhibition (INH) [10]: Not Active

CN(CCCOc1ccc(/C=C2\COc3ccccc3C2=O)cc1)Cc1ccccc1
IC50 (Acetylcholinesterase [1]): 52.3 µM
IC50 (Cholinesterase [2]): 19.3 µM
Ratio IC50 [3]: 0.369
IC50 [4]: 0.88 µM
Ratio IC50 (Homo sapiens [6]): > 114
inhibition (INH) [10]: Not Active

CN(CCCCCCOc1ccc(/C=C2\COc3ccccc3C2=O)cc1)Cc1ccccc1
IC50 (Acetylcholinesterase [1]): 1.77 µM
IC50 (Cholinesterase [2]): 50.7 µM
Ratio IC50 [3]: 28.7
IC50 [4]: > 100 µM
Ratio IC50 (Homo sapiens [6]): > 1
inhibition (INH) [10]: Not Active
IC50 (Acetylcholinesterase [7]): 40.9 µM
IC50 (Cholinesterase [8]): 20 µM
Ratio IC50 (Homo sapiens [9]): 0.489

CCN(CC)CCCOc1cccc(/C=C2\COc3ccccc3C2=O)c1
IC50 (Acetylcholinesterase [1]): 14.1 µM
IC50 (Cholinesterase [2]): 1.03 µM
Ratio IC50 [3]: 0.0732
IC50 [4]: 18.2 µM
IC50 [5]: 64.7 µM
Ratio IC50 (Homo sapiens [6]): 3.55

CN(C)CCCCOc1ccc(/C=C2\COc3ccccc3C2=O)cc1
IC50 (Acetylcholinesterase [1]): 12.3 µM
IC50 (Cholinesterase [2]): 18.9 µM
Ratio IC50 [3]: 1.54
IC50 [4]: 0.756 µM
Ratio IC50 (Homo sapiens [6]): > 132
inhibition (INH) [10]: Not Active

CN(C)CCCOc1ccccc1/C=C1\COc2ccccc2C1=O
IC50 (Acetylcholinesterase [1]): 75.1 µM
IC50 (Cholinesterase [2]): 8.74 µM
Ratio IC50 [3]: 0.116
IC50 [4]: > 100 µM
Ratio IC50 (Homo sapiens [6]): > 1
inhibition (INH) [10]: Not Active

CN1CCN(CCCCOc2ccc(/C=C3\COc4ccccc4C3=O)cc2)CC1
IC50 (Acetylcholinesterase [1]): 13 µM
IC50 (Cholinesterase [2]): 10.4 µM
Ratio IC50 [3]: 0.799
IC50 [4]: 16.4 µM
Ratio IC50 (Homo sapiens [6]): > 6.1
inhibition (INH) [10]: Not Active

CCN(CCOc1ccc(/C=C2\COc3ccccc3C2=O)cc1)Cc1ccccc1
IC50 (Acetylcholinesterase [1]): 1.29 µM
IC50 (Cholinesterase [2]): 49.4 µM
Ratio IC50 [3]: 38.3
IC50 [4]: 4.29 µM
Ratio IC50 (Homo sapiens [6]): > 23.3
inhibition (INH) [10]: Not Active
